Laboratory results reported in PMC2034471 (Nucleic Acids Research, 2007).
One block for each molecule: values may come before it. Ends that are not written are not given here. Me2 = dimethylated (lysine)

Experiments:
[1] = test system: rad9Δ cells complemented with rad9ΔTudor allele; assay: resistance of yeast cells to genotoxic stress, spot test; type: cell-based, Saccharomyces cerevisiae; settings: 10-fold serial dilutions on YPD plates with drug; versus wild-type RAD9
Summary of the method: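 The rad9Δ-L157 full RAD9 deletion strain carried a URA3 YCp50 plasmid: empty, wild-type RAD9 under its own promoter, or RAD9 lacking tudor aa 754–947. Overnight YPD cultures were diluted to OD 0.1 and grown 4–5 h. Tenfold dilutions were spotted on YPD ± camptothecin or 4-nitroquinoline 1-oxide, or plates given UV (120 J/m2) or X-rays (150 Gy, 2.5 Gy/min).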

[2] = test system: ScRad9[754–947]; assay: NMR titration of ScRad9[754–947] with histone peptides; type: binding, Saccharomyces cerevisiae; settings: ^1H-^15N HSQC, 600 MHz; protein 0.2–0.5 mM; 50 mM MES pH 6, 50 mM NaCl
Summary of the method: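 15N-labelled protein (0.2–0.5 mM) in 50 mM MES pH 6, 50 mM NaCl, 1 mM EDTA, 1 mM NaN3, protease inhibitors, TSP reference. Methyl-lysine H3-K79 and H4-K20 tail peptides titrated to 9-, 7-, 5- or 2-fold molar excess. Weighted shift |Δδ1H| + 0.1×|Δδ15N| plotted against ligand concentration; Kd fitted from the curves.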

[3] = molecular target: Mm53BP1[1463–1617] (mouse) (UniProt P70399); assay: NMR titration
[4] = test system: mouse 53BP1 tudor fragment (1463–1617); assay: isothermal titration calorimetry; type: binding; settings: 30°C; for Ka (ITC): 50 mM Tris/HCl pH 7.2, 50 mM NaCl, protein 18–33 µM, one-site model; for TΔS / ΔG / ΔH: ITC; for TΔS / ΔG: pH 7.2; for ΔH: pH 7.2, one-site model
Summary of the method: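 Protein in the cell titrated with H4-K20me2 or H4K20me2-long peptide, generally 10–15 times more concentrated, both equilibrated in the same buffer, by automatic 5–10 µl injections. The first 2 µl injection was excluded. Peaks were integrated and baseline-corrected. Heat of dilution was taken from peptide injected into buffer. One-site fitting gave n, Ka and ΔH.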

[5] = test system: single-stranded and double-stranded DNA; settings: EMSA; human 53BP1; ref [33]; cited from earlier work
[6] = test system: 146 bp double-stranded DNA; assay: EMSA, 146 bp ds DNA; type: binding; settings: DNA 26 nM, 2- to 128-fold molar excess of protein
Summary of the method: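 146 bp fragment made by PCR on a pUC(357.4) digest template and 5′-end labelled with 32P-ATP/T4 polynucleotide kinase at 37°C. Protein fragments incubated with labelled DNA for 2 h at 22°C in 50 mM Tris–HCl pH 8.0, 1 mM EDTA, 1 mM AEBSF, 1 mM DTT, 50 mM NaCl, 0.1% triton X-100. Resolved on pre-run 6% native polyacrylamide (29:1) in 0.5× TEG at 70 V. Complexes detected by autoradiography of dried gels at –80°C.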

[7] = test system: 10 bp oligonucleotide; settings: NMR; ref [15]; cited from earlier work
[8] = aggregation / stability of Rad9 fragments in solution; type: physicochemical
[9] = test system: histone H3; settings: GST fusion; ref [16],[32]; cited from earlier work
[10] = molecular target: Mm53BP1[1463–1617] (mouse, UniProt P70399 1463-1617); assay: ITC
[11] = test system: H3 from calf thymus; assay: GST-pulldown, binding to histone H3; settings: calf thymus H3, immunoblotting after elution from beads; data not shown
[12] = test system: DNA; assay: surface plasmon resonance, DNA binding; settings: versus wild-type ScRad9[754–931]; data not shown

Molecule: CC[C@@]1(O)C(=O)OCc2c1cc1n(c2=O)Cc2cc3ccccc3nc2-1 [camptothecin]
sensitivity of rad9ΔTudor cells to DNA damage [1]: hypersensitivity to DNA damage which was particularly pronounced

binding to ScRad9[754–947] (^1Hn and ^15N chemical shifts) [2]: cannot bind
Molecule: KRHRK*ILRD [yeast H4K20me2]

Kd [3]: 1500 µM
Molecule: H3-K79me2 peptide

Molecule: O=[N+]([O-])c1cc[n+]([O-])c2ccccc12 [4-nitroquinoline 1-oxide]
sensitivity of rad9ΔTudor cells to DNA damage [1]: hypersensitivity to DNA damage

binding to ScRad9[754–947] (^1Hn and ^15N chemical shifts) [2]: cannot bind
Molecule: KRHRK*VLRD [metazoan H4K20me2]
Ka (ITC) [4]: 130000 ± 16000 M⁻¹ | TΔS [4]: 4.9 kcal/mol | ΔG [4]: –7.1 kcal/mol | ΔH [4]: –2.2 ± 0.1 kcal/mol

Molecule: GKGGAKRHRK*VLRDNIQGK [H4-K20me2-long]
Ka (ITC) [4]: 110000 ± 16000 M⁻¹ | TΔS [4]: 4.6 kcal/mol | ΔG [4]: –6.9 kcal/mol | ΔH [4]: –2.3 ± 0.1 kcal/mol

B1: fragments 1319–1480: human 53BP1 fragment 1319–1480 containing the RG-rich stretch (protein, UniProt Q12888 1319-1480, looked up, fragment)
chain: TSLSAMHSSGSSGKGAGPLRGKTSGTEPADFALPSSRGGPGKLSPRKGVSQTGTPVCEEDGDAGLGIRQGGKAPVTPRGRGRRGRPPSRTTGTRETAVPGPLGIEDISPNLSPDDKSFSRVVPRVPDSTRRTDVGAGALRRSDSPEIPFQAAAGPSDGLDAS
interaction with DNA in vitro [5]: interact with single-stranded and double-stranded DNA in vitro

B2: Mm53BP1[1463–1617]: mouse 53BP1 fragment 1463–1617, tandem tudor region (protein)
chain: PFQAATGSSDGLDSSSSGNSFVGLRVVAKWSSNGYFYSGKITRDVGAGKYKLLFDDGYECDVLGKDILLCDPIPLDTEVTALSEDEYFSAGVVKGHRKESGELYYSIEKEGQRKWYKRMAVILSLEQGNRLREQYGLGPYEAVTPLTKAADISLD
interaction with 146 bp ds DNA by gel retardation [6]: could not detect any interaction | affinity for 10 bp oligonucleotide, in words [7]: millimolar affinity interaction

B3: GST-ScRad9[750–917]: Rad9 construction reported by two different groups; stability by NMR tested here (protein, UniProt P14737 750-917, looked up, fragment)
chain: ETGSGKDSKEQSYVFPEGIRTADNSFLSKDDIIFGNAVWCQYTWNYKFYPGILLEVDTNQDGCWIYFETGRSLTKDEDIYYLDIRIGDAVTFDGNEYVVVGLECRSHDLNIIRCIRGYDTVHLKKKNASGLLGKRTLIKALSSISLDLSEWAKRAKIILEDNEKNKGD
modifications: GST tag
NMR signal lost ([8]; after 2.5 h at 30°C): 40% | capture of histone H3 [9]: capture of histone H3

Ka [10]: 130000 M⁻¹ | Kd [10]: 7.7 µM | dH [10]: -2.2 ± 0.1 kcal/mol | stoichiometry N [10]: 1
Molecule: KRHRK(Me2)VLRD [Metazoan H4-K20me2 peptide]

B4: 1480–1616: human 53BP1 fragment 1480–1616 containing the tudor region (protein, UniProt Q12888 1480-1616, looked up, fragment)
chain: SSPGNSFVGLRVVAKWSSNGYFYSGKITRDVGAGKYKLLFDDGYECDVLGKDILLCDPIPLDTEVTALSEDEYFSAGVVKGHRKESGELYYSIEKEGQRKWYKRMAVILSLEQGNRLREQYGLGPYEAVTPLTKAAD
interaction with DNA in vitro [5]: interact with single-stranded and double-stranded DNA in vitro

B5: GST-ScRad9[754–947]: GST fusion of ScRad9[754–947] (protein)
chain: GKDSKEQSYVFPEGIRTADNSFLSKDDIIFGNAVWCQYTWNYKFYPGILLEVDTNQDGCWIYFETGRSLTKDEDIYYLDIRIGDAVTFDGNEYVVVGLECRSHDLNIIRCIRGYDTVHLKKKNASGLLGKRTLIKALSSISLDLSEWAKRAKIILEDNEKNKGDAYRYLRHPIRGRKSMTNVLSPKKHTDDEKD
modifications: left off: GST, end not stated, kept
H3 captured in GST-pull-down [11]: not together

Ka [10]: 110000 M⁻¹ | Kd [10]: 8.8 µM | dH [10]: -2.3 ± 0.1 kcal/mol | stoichiometry N [10]: 1
Molecule: GKGGAKRHRKVLRDNIQGK (K* dimethylated (K20, tenth residue of the peptide)) [Metazoan H4-K20me2-long peptide]

B6: ScRad9[754–931]: shorter fragment 754–931 of S. cerevisiae Rad9 (protein, UniProt P14737 754-931, looked up, fragment)
chain: GKDSKEQSYVFPEGIRTADNSFLSKDDIIFGNAVWCQYTWNYKFYPGILLEVDTNQDGCWIYFETGRSLTKDEDIYYLDIRIGDAVTFDGNEYVVVGLECRSHDLNIIRCIRGYDTVHLKKKNASGLLGKRTLIKALSSISLDLSEWAKRAKIILEDNEKNKGDAYRYLRHPIRGRKS
aggregation propensity / rate relative to ScRad9[754–947] [8]: same aggregation propensity

DNA-binding capacity by surface plasmon resonance [12]: looses the DNA-binding capacity
B7: ScRad9[754–931,C789A,C812S,C853S] (protein, UniProt P14737 754-931, looked up, variant C789A C812S C853S)
chain: GKDSKEQSYVFPEGIRTADNSFLSKDDIIFGNAVWAQYTWNYKFYPGILLEVDTNQDGSWIYFETGRSLTKDEDIYYLDIRIGDAVTFDGNEYVVVGLESRSHDLNIIRCIRGYDTVHLKKKNASGLLGKRTLIKALSSISLDLSEWAKRAKIILEDNEKNKGDAYRYLRHPIRGRKS
aggregation propensity / rate relative to ScRad9[754–947] [8]: 1.5 times faster
